In ChEMBL document CHEMBL3108738, “The chemical and biological potential of C ring modified triterpenoids” (Eur J Med Chem, 2014):
Calls of active or inactive are those of the source. The calls are words filed in the database; no cut-off is given here.

Experiments:
A549 = assay: Cytotoxicity against human A549 cells after 96 hrs by SRB assay; type: functional, cell-based; conditions: A549, 96 h
NIH3T3 = assay: Cytotoxicity against mouse NIH/3T3 cells after 96 hrs by SRB assay; type: ADME, cell-based; conditions: NIH3T3, 96 h
HT-29 = assay: Cytotoxicity against human HT-29 cells after 96 hrs by SRB assay; type: functional, cell-based; conditions: HT-29, 96 h
A2780 [1] = assay: Cytotoxicity against human A2780 cells after 96 hrs by SRB assay; type: functional, cell-based; conditions: A2780, 96 h
[2] = Cytotoxicity against human 518A2 cells after 96 hrs by SRB assay; type: functional, cell-based; conditions: 518A2, 96 h
MCF7 = assay: Cytotoxicity against human MCF7 cells after 96 hrs by SRB assay; type: functional, cell-based; conditions: MCF7, 96 h
8505C = assay: cells; type: functional, cell-based; conditions: Homo sapiens, 96 h
A2780 [3] = assay: Induction of apoptosis in human A2780 cells assessed as vital cells at 30 uM after 24 hrs by annexin V/propidium iodide staining-based FACS analysis (reference value: 82.15%); type: functional
A2780 [4] = assay: Cell cycle arrest in human A2780 cells assessed as accumulation at G2 phase at 30 uM by propidium iodide staining-based FACS analysis (reference value: 15.721 %); type: functional
A2780 [5] = assay: Induction of apoptosis in human A2780 cells assessed as secondary necrotic cells at 30 uM after 24 hrs by annexin V/propidium iodide staining-based FACS analysis (reference value: 9.71%); type: functional
A2780 [6] = assay: Cell cycle arrest in human A2780 cells assessed as accumulation at G1 phase at 30 uM by propidium iodide staining-based FACS analysis (reference value: 51.839 %); type: functional
A2780 [7] = assay: Cell cycle arrest in human A2780 cells assessed as accumulation at S phase at 30 uM by propidium iodide staining-based FACS analysis (reference value: 32.439 %); type: functional
A2780 [8] = assay: Induction of apoptosis in human A2780 cells assessed as necrotic cells at 30 uM after 24 hrs by annexin V/propidium iodide staining-based FACS analysis (reference value: 1.78%); type: functional
A2780 [9] = assay: Induction of apoptosis in human A2780 cells assessed as necrotic cells at 30 uM after 24 hrs by annexin V/propidium iodide staining-based FACS analysis (reference value: 6.37%); type: functional
A2780 [10] = assay: Cell cycle arrest in human A2780 cells at 30 uM by propidium iodide staining-based FACS analysis; type: functional
A2780 [11] = assay: Cell cycle arrest in human A2780 cells assessed as reduction of G2/M phase at 30 uM by propidium iodide staining-based FACS analysis; type: functional
A2780 [12] = assay: Induction of apoptosis in human A2780 cells at 30 uM after 24 hrs by annexin V/propidium iodide staining-based FACS analysis; type: functional
A2780 [13] = assay: Induction of apoptosis in human A2780 cells assessed as DNA ladder formation at 30 uM after 24 hrs by electrophoresis; type: functional, cell-based
Summary of the method: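 A2780 cells were exposed to 30 µM compound for 24 h. Floating (dead) cells were collected and washed with PBS, and DNA fragmentation was examined by gel laddering alongside an untreated control.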

IC50 (8505C) [µM]	SMILES	IC50 (A549) [µM]	IC50 (NIH3T3) [µM]	IC50 (HT-29) [µM]	IC50 (A2780 [1]) [µM]	IC50 [2] [µM]	IC50 (MCF7) [µM]	Activity (A2780 [3]) [%]	Activity (A2780 [4]) [%]	Activity (A2780 [5]) [%]	Activity (A2780 [6]) [%]	Activity (A2780 [7]) [%]	Activity (A2780 [8]) [%]	Activity (A2780 [9]) [%]	Activity (A2780 [10])	Activity (A2780 [11])	Activity (A2780 [12])	Activity (A2780 [13])
13.3	COC(=O)[C@]12CCC(C)(C)C[C@H]1C1=CC[C@@H]3[C@@]4(C)C[C@@H](OC(C)=O)[C@H](OC(C)=O)C(C)(C)[C@@H]4CC[C@@]3(C)[C@]1(C)CC2	7.8	30.5	26.3	6.8	8.6	> 30											
29.1	CC1(C)CC[C@]2(C(=O)OCc3ccccc3)CC[C@]3(C)C(=CC[C@@H]4[C@@]5(C)CC[C@H](O)C(C)(C)[C@@H]5CC[C@]43C)[C@@H]2C1	28	22.4	28.7	23	28	15.8											
> 90	CC(=O)O[C@H]1CC[C@]2(C)[C@H]3C[C@H](O)[C@]45OC(=O)[C@@]6(CCC(C)(C)C[C@H]64)CC[C@@]5(C)[C@]3(C)CC[C@H]2C1(C)C	> 90	85.7	> 90	63.2	> 90	> 90	74.74	15.86	11.89	51.879	32.261	1.54	11.84	inactive			
41.9	CC(=O)O[C@H]1CC[C@]2(C)[C@H]3CC(=O)[C@@H]4[C@@H]5CC(C)(C)CC[C@]5(C(=O)OCc5ccccc5)CC[C@@]4(C)[C@]3(C)CC[C@H]2C1(C)C	69.1	> 90	> 90	19.8	73.2	> 90		1.057		58.015	40.927				Active		
7	CC(=O)O[C@H]1CC[C@]2(C)[C@H]3C[C@H](OC(C)=O)[C@]45OC(=O)[C@@]6(CCC(C)(C)C[C@H]64)CC[C@@]5(C)[C@]3(C)CC[C@H]2C1(C)C	6.6	7.2	14.1	5.6	6.8	18.5	44.89	16.597	18.67	56.115	27.288	3.78	32.66	inactive		Active	Active
23.3	COC(=O)[C@]12CCC(C)(C)C[C@H]1C1=C(O)C(=O)[C@@H]3[C@@]4(C)CC[C@H](O)C(C)(C)[C@@H]4CC[C@@]3(C)[C@]1(C)CC2	25.6	25.8	15.3	17.5	21.2	25.8	25.72	18.968	19.74	59.438	21.594	6.65	48.08			>50%	
16.2	COC(=O)[C@]12CCC(C)(C)C[C@H]1C1=CC(=O)[C@@H]3[C@@]4(C)CC[C@H](OC(C)=O)C(C)(C)[C@@H]4CC[C@@]3(C)[C@]1(C)CC2	66.1	33.6	29.4	40	24.1		72.75	17.835	12.57	56.831	25.334	1.4	13.28				
20.6	COC(=O)[C@]12CC[C@@H](C)[C@H](C)[C@H]1C1=CC[C@@H]3[C@@]4(C)CC[C@H](O)C(C)(C)[C@@H]4CC[C@@]3(C)[C@]1(C)CC2 [METHYL URSOLATE]	20.2		25.4	15.3	17.7	22.2											
20.5	COC(=O)[C@]12CCC(C)(C)C[C@H]1C1=CC[C@@H]3[C@@]4(C)CC[C@H](OC(C)=O)C(C)(C)[C@@H]4CC[C@@]3(C)[C@]1(C)CC2	26.1	34.3	26.7	8.6	34.1	16.7	72.47	15.901	9.43	55.294	28.805	2.41	15.68	inactive			
10.3	COC(=O)[C@]12CCC(C)(C)C[C@H]1[C@H]1C(=O)C[C@@H]3[C@@]4(C)C[C@@H](OC(C)=O)[C@H](OC(C)=O)C(C)(C)[C@@H]4CC[C@@]3(C)[C@]1(C)CC2	14.1	31.7	17.6	11.6	9.6	23.8											
> 60	CC1(C)CC[C@]2(C(=O)O)CC[C@]3(C)C(=CC[C@@H]4[C@@]5(C)CC[C@H](O)C(C)(C)[C@@H]5CC[C@]43C)[C@@H]2C1 [OLEANOLIC_ACID]	72.3	76.4	38.8	14	> 60	> 60											
13	COC(=O)[C@]12CCC(C)(C)C[C@H]1C1=CC(=O)[C@@H]3[C@@]4(C)CC[C@H](O)C(C)(C)[C@@H]4CC[C@@]3(C)[C@]1(C)CC2	15.1	24.8	18.5	6.6	15.6	21.3	33.08		29.68			3.11	34.13			>50%	Active

Continued, compound first:

SMILES	IC50 (8505C) [µM]	IC50 (A549) [µM]	IC50 (NIH3T3) [µM]	IC50 (HT-29) [µM]	IC50 (A2780 [1]) [µM]	IC50 [2] [µM]	IC50 (MCF7) [µM]	Activity (A2780 [3]) [%]	Activity (A2780 [4]) [%]	Activity (A2780 [5]) [%]	Activity (A2780 [6]) [%]	Activity (A2780 [7]) [%]	Activity (A2780 [8]) [%]	Activity (A2780 [9]) [%]	Activity (A2780 [10])	Activity (A2780 [11])	Activity (A2780 [12])	Activity (A2780 [13])
CC1(C)CC[C@@]23CC[C@]4(C)[C@@](OC2=O)([C@@H]3C1)[C@@H](I)C[C@@H]1[C@@]2(C)C[C@@H](O)[C@H](O)C(C)(C)[C@@H]2CC[C@]14C	72.1	34.4	80.2	> 90	31.5													
CC1(C)CC[C@]2(C(=O)O)CC[C@]3(C)C(=CC[C@@H]4[C@@]5(C)C[C@@H](O)[C@H](O)C(C)(C)[C@@H]5CC[C@]43C)[C@@H]2C1 [MASLINIC ACID]			21.4				16.6											
CC1(C)CC[C@@]23CC[C@]4(C)[C@@](OC2=O)([C@@H]3C1)[C@@H](Cl)C[C@@H]1[C@@]2(C)C[C@@H](O)[C@H](O)C(C)(C)[C@@H]2CC[C@]14C	18	33.1	> 90	510	34.2													
CN[C@@H]1C[C@H]2O[C@@](C)([C@@H]1OC)n1c3ccccc3c3c4c(c5c6ccccc6n2c5c31)C(=O)NC4 [STAUROSPORINE]							0.4											
COC(=O)[C@]12CCC(C)(C)C[C@H]1C1=CC[C@@H]3[C@@]4(C)C[C@@H](O)[C@H](O)C(C)(C)[C@@H]4CC[C@@]3(C)[C@]1(C)CC2 [MASLINIC ACID METHYL ESTER]					17.8													
CC1(C)CC[C@@]23CC[C@]4(C)[C@@](OC2=O)([C@@H]3C1)[C@@H](Br)C[C@@H]1[C@@]2(C)C[C@@H](O)[C@H](O)C(C)(C)[C@@H]2CC[C@]14C	36.5	29.1	43.1	> 90	25.9													
CC1(C)CC[C@@]23CC[C@]4(C)[C@@](OC2=O)([C@@H]3C1)[C@@H](O)C[C@@H]1[C@@]2(C)C[C@@H](O)[C@H](O)C(C)(C)[C@@H]2CC[C@]14C	> 90	> 90	22.1	92.8	39.9	78.4	> 90											
CC1(C)CC[C@]2(C(=O)OCc3ccccc3)CC[C@]3(C)[C@H](C(=O)C[C@@H]4[C@@]5(C)CC[C@H](O)C(C)(C)[C@@H]5CC[C@]43C)[C@@H]2C1								74.47		11.08			0.62	13.82				
